Measurements from ChEMBL document CHEMBL1124947, “Cationic antiprotozoal drugs. Trypanocidal activity of 2-(4'-formylphenyl)imidazo[1,2-a]pyridinium guanylhydrazones and related derivatives of quaternary heteroaromatic compounds” (J Med Chem, 1990).

Legend:
[1] = tested on: Mus musculus; assay: Trypanocidal Activity at I.C.E. value 0.30 when administered perorally.; type: functional
[2] = tested on: Mus musculus; assay: Trypanocidal Activity at I.C.E. value 0.85 when administered subcutaneously.; type: functional
Outline: (§1)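 Mice, in groups of five per dose, were given a standard inoculum of blood-stage T. rhodesiense that is lethal to all untreated controls, then dosed subcutaneously. Usually 11 dose levels were used (2^n × 0.42 mg/kg).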

[3] = tested on: Mus musculus; assay: Trypanocidal Activity at I.C.E. value 0.20 when administered subcutaneously.; type: functional
[4] = tested on: Mus musculus; assay: Trypanocidal Activity at I.C.E. value 0.36 when administered perorally.; type: functional
[5] = tested on: Mus musculus; assay: Trypanocidal Activity at I.C.E. value 0.32 when administered subcutaneously.; type: functional
Outline: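 Blood-stage T. rhodesiense infection came from a standard inoculum lethal to all untreated mice. Drug was given by subcutaneous injection to groups of five mice. Survival beyond 30 days counted as cure. […] Sub-curative doses scored 0, and data were normalized at each dose.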

[6] = tested on: Mus musculus; assay: Trypanocidal Activity at I.C.E. value 0.43 when administered perorally.; type: functional
[7] = tested on: Mus musculus; assay: Trypanocidal Activity at I.C.E. value 0.61 when administered perorally.; type: functional
[8] = tested on: Mus musculus; assay: Trypanocidal Activity at I.C.E. value 0.81 when administered subcutaneously.; type: functional; outline: as §1
[9] = tested on: Mus musculus; assay: Trypanocidal Activity at I.C.E. value 0.93 when administered subcutaneously.; type: functional; outline: as §1
[10] = tested on: Mus musculus; assay: Curative activity of the Compound after oral administration at a dose of 6.6 mg/kg and I.C.E. value of 0.60; 2/5; type: functional
[11] = tested on: Mus musculus; assay: Fraction of mice that were cured after subcutaneous administration at a dose of 53 mg/kg and I.C.E. value of 0.82; type: functional
[12] = tested on: Mus musculus; assay: Curative activity of the Compound after Subcutaneous administration at a dose of 0.42 mg/kg and I.C.E. value of 0.82; 8/10; type: functional
[13] = tested on: Mus musculus; assay: Curative activity of the Compound after Subcutaneous administration at a dose of 212 mg/kg ( T-Toxic) and I.C.E. value of 0.82; 5/10 and 5 toxic; type: ADME, organism-based; design: dose 212 mg/kg, route subcutaneous; details: in vivo, sc
[14] = tested on: Trypanosoma brucei rhodesiense; assay: In Vitro measurement of inhibition of Leucine uptake in cell culture of Trypanosoma rhodesiense.; type: functional; details: read-out: ID50 (the source's name)
Outline: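 Trypanosomes harvested from infected rats, cultured 3 h with several concentrations of drug, usually 0.1–100 µg/mL. Radiolabeled L-leucine uptake measured. ID50 is the concentration in µg/mL giving 50% inhibition of incorporation.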

[15] = tested on: Mus musculus; assay: Curative activity of the Compound after oral administration at a dose of 26 mg/kg and I.C.E. value of 0.60; 15/15; type: functional
[16] = tested on: Mus musculus; assay: Curative activity of the Compound after oral administration at a dose of 424 mg/kg and I.C.E. value of 0.60; 10/10; type: functional
[17] = tested on: Mus musculus; assay: Curative activity of the Compound after oral administration at a dose of 53 mg/kg and I.C.E. value of 0.60; 5/5; type: functional
[18] = tested on: Mus musculus; assay: Curative activity of the Compound after Subcutaneous administration at a dose of 424 mg/kg ( T-Toxic)and I.C.E. value of 0.82; 4/20 and 16 toxic; type: ADME, organism-based; design: dose 424 mg/kg, route subcutaneous; details: in vivo, sc
[19] = tested on: Mus musculus; assay: Fraction of mice that were cured after oral administration at a dose of 106 mg/kg and I.C.E. value of 0.56; type: functional
[20] = tested on: Mus musculus; assay: Curative activity of the Compound after oral administration at a dose of 0.42 mg/kg and I.C.E. value of 0.60; type: functional
[21] = tested on: Mus musculus; assay: Fraction of mice that were cured after subcutaneous administration at a dose of 6.6 mg/kg and I.C.E. value of 0.82; type: functional
[22] = tested on: Mus musculus; assay: Curative activity of the Compound after Subcutaneous administration at a dose of 0.83 mg/kg and I.C.E. value of 0.82;20/20; type: functional
[23] = tested on: Mus musculus; assay: Curative activity of the Compound after oral administration at a dose of 106 mg/kg and I.C.E. value of 0.60; 10/10; type: functional
[24] = tested on: Mus musculus; assay: Fraction of mice that were cured after subcutaneous administration at a dose of 106 mg/kg and I.C.E. value of 0.82; type: functional
[25] = tested on: Mus musculus; assay: Curative activity of the Compound after oral administration at a dose of 13 mg/kg and I.C.E. value of 0.60; 10/10; type: functional
[26] = tested on: Mus musculus; assay: Curative activity of the Compound after Subcutaneous administration at a dose of 53 mg/kg and I.C.E. value of 0.82; […]; type: functional
[27] = tested on: Mus musculus; assay: Trypanocidal Activity at I.C.E. value 0.56 when administered perorally.; type: functional
[28] = tested on: Mus musculus; assay: Curative activity of the Compound after Subcutaneous administration at a dose of 26 mg/kg and I.C.E. value of 0.82; […]; type: functional
[29] = tested on: Mus musculus; assay: Fraction of mice that were cured after oral administration at a dose of 3.3 mg/kg and I.C.E. value of 0.56; type: functional
[30] = tested on: Mus musculus; assay: Fraction of mice that were cured after oral administration at a dose of 212 mg/kg and I.C.E. value of 0.56; type: functional
[31] = tested on: Mus musculus; assay: Fraction of mice that were cured after subcutaneous administration at a dose of 424 mg/kg and I.C.E. value of 0.82; type: functional
[32] = tested on: Mus musculus; assay: Fraction of mice that were cured after subcutaneous administration at a dose of 212 mg/kg and I.C.E. value of 0.82; type: functional
[33] = tested on: Mus musculus; assay: Fraction of mice that were cured after subcutaneous administration at a dose of 3.3 mg/kg and I.C.E. value of 0.82; type: functional
[34] = tested on: Mus musculus; assay: Fraction of mice that were cured after subcutaneous administration at a dose of 13 mg/kg and I.C.E. value of 0.82; type: functional
[35] = tested on: Mus musculus; assay: Fraction of mice that were cured after subcutaneous administration at a dose of 0.42 mg/kg and I.C.E. value of 0.82; type: functional
[36] = tested on: Mus musculus; assay: Fraction of mice that were cured after oral administration at a dose of 0.42 mg/kg and I.C.E. value of 0.56; type: functional
[37] = tested on: Mus musculus; assay: Curative activity of the Compound after oral administration at a dose of 0.83 mg/kg and I.C.E. value of 0.60; type: functional
[38] = tested on: Mus musculus; assay: Curative activity of the Compound after Subcutaneous administration at a dose of 3.3 mg/kg and I.C.E. value of 0.82; 10/10; type: functional
[39] = tested on: Mus musculus; assay: Fraction of mice that were cured after oral administration at a dose of 6.6 mg/kg and I.C.E. value of 0.56; type: functional
[40] = tested on: Mus musculus; assay: Fraction of mice that were cured after oral administration at a dose of 1.67 mg/kg and I.C.E. value of 0.56; type: functional
[41] = tested on: Mus musculus; assay: Curative activity of the Compound after oral administration at a dose of 1.67 mg/kg and I.C.E. value of 0.60; type: functional
[42] = tested on: Mus musculus; assay: Fraction of mice that were cured after oral administration at a dose of 424 mg/kg and I.C.E. value of 0.56; type: functional
[43] = tested on: Mus musculus; assay: Fraction of mice that were cured after oral administration at a dose of 26 mg/kg and I.C.E. value of 0.56; type: functional
[44] = tested on: Mus musculus; assay: Curative activity of the Compound after Subcutaneous administration at a dose of 53 mg/kg and I.C.E. value of 0.82; 9/10; type: functional
[45] = tested on: Mus musculus; assay: Curative activity of the Compound after oral administration at a dose of 3.3 mg/kg and I.C.E. value of 0.60;1/5; type: functional
[46] = tested on: Mus musculus; assay: Fraction of mice that were cured after subcutaneous administration at a dose of 0.83 mg/kg and I.C.E. value of 0.82; type: functional
[47] = tested on: Trypanosoma brucei rhodesiense; assay: In Vitro measurement of inhibition of thymidine uptake in cell culture of Trypanosoma rhodesiense.; type: functional; details: read-out: ID50 (the source's name)
Outline: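 Parasites harvested from infected rats and incubated 3 h across a drug concentration series, usually 0.1–100 µg/mL. Incorporation of radiolabeled thymidine measured. ID50 is the concentration (µg/mL) producing 50% inhibition.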

[48] = tested on: Mus musculus; assay: Fraction of mice that were cured after oral administration at a dose of 0.83 mg/kg and I.C.E. value of 0.56; type: functional
[49] = tested on: Mus musculus; assay: Curative activity of the Compound after Subcutaneous administration at a dose of 106 mg/kg ( T-Toxic) and I.C.E. value of 0.82; 16/20 and 1 toxic; type: ADME, organism-based; design: dose 106 mg/kg, route subcutaneous; details: in vivo, sc
[50] = tested on: Mus musculus; assay: Trypanocidal Activity at I.C.E. value 0.82 when administered subcutaneously.; type: functional; outline: as §1
[51] = tested on: Mus musculus; assay: Curative activity of the Compound after Subcutaneous administration at a dose of 1.67 mg/kg and I.C.E. value of 0.82; 19/20; type: functional
[52] = tested on: Mus musculus; assay: Fraction of mice that were cured after subcutaneous administration at a dose of 26 mg/kg and I.C.E. value of 0.82; type: functional
[53] = tested on: Mus musculus; assay: Fraction of mice that were cured after oral administration at a dose of 13 mg/kg and I.C.E. value of 0.56; type: functional
[54] = tested on: Mus musculus; assay: Fraction of mice that were cured after oral administration at a dose of 53 mg/kg and I.C.E. value of 0.56; type: functional
[55] = tested on: Mus musculus; assay: Curative activity of the Compound after oral administration at a dose of 212 mg/kg and I.C.E. value of 0.60; 5/5; type: functional
[56] = tested on: Mus musculus; assay: Fraction of mice that were cured after subcutaneous administration at a dose of 1.67 mg/kg and I.C.E. value of 0.82; type: functional

SMILES: Cc1ccc(S(=O)(=O)O)cc1.Cc1ccc(S(=O)(=O)[O-])cc1.Cc1cccc2n1cc(/C=C/c1ccc(/C=N/NC(=N)N)cc1)[n+]2C
- CD50 [1]: 53 mg/kg
- CD50 [2]: 0.4 mg/kg

SMILES: Br.CN(C)C(=N)N/N=C/c1ccc(-c2c([N+](=O)[O-])n3ccccc3[n+]2C)cc1.[Br-]
- CD50 [3]: 0.8 mg/kg
- CD50 [4]: 53 mg/kg

SMILES: Br.C[n+]1c(-c2ccc(/C=N/NC(=N)N)cc2)c(Br)n2ccccc21.[Br-]
- CD50 [5]: 1.6 mg/kg
- CD50 [6]: 26 mg/kg

SMILES: Br.Cc1ccc2n(c1)cc(COc1ccc(/C=N/NC(=N)N)cc1)[n+]2C.[Br-]
- CD50 [7]: 6.6 mg/kg
- CD50 [8]: 0.2 mg/kg

SMILES: CCSc1ccc2n(c1)cc(-c1ccc(/C=N/NC(=N)N)cc1)[n+]2C.Cc1ccc(S(=O)(=O)O)cc1.Cc1ccc(S(=O)(=O)[O-])cc1
- CD50 [9]: 0.1 mg/kg

SMILES: Cc1ccc(S(=O)(=O)O)cc1.Cc1ccc(S(=O)(=O)[O-])cc1.Cc1ccc2n(c1)cc(-c1ccc(/C=N/NC(=N)N)cc1)[n+]2C
- Survivors [10]: 2
- Fraction cured [11]: 0.9
- Survivors [12]: 8
- Survivors [13]: 5
- IC50 [14]: 0.5 µg/mL
- Survivors [15]: 15
- Survivors [16]: 10
- Survivors [17]: 5
- Survivors [18]: 4
- Fraction cured [19]: 1
- Survivors [20]: 0
- Fraction cured [21]: 1
- Survivors [22]: 20
- Survivors [23]: 10
- Fraction cured [24]: 0.8
- Survivors [25]: 10
- Survivors [26]: 9
- CD50 [27]: 6.6 mg/kg
- Survivors [28]: 29
- Fraction cured [29]: 0.2
- Fraction cured [30]: 1
- Fraction cured [31]: 0.2
- Fraction cured [32]: 0.5
- Fraction cured [33]: 1
- Fraction cured [34]: 1
- Fraction cured [35]: 0.8
- Fraction cured [36]: 0
- Survivors [37]: 0
- Survivors [38]: 10
- Fraction cured [39]: 0.4
- Fraction cured [40]: 0
- Survivors [41]: 0
- Fraction cured [42]: 1
- Fraction cured [43]: 1
- Survivors [44]: 9
- Survivors [45]: 1
- Fraction cured [46]: 1
- IC50 [47]: 0.4 µg/mL
- Fraction cured [48]: 0
- Survivors [49]: 16
- CD50 [50]: 0.2 mg/kg
- Survivors [51]: 19
- Fraction cured [52]: 0.97
- Fraction cured [53]: 1
- Fraction cured [54]: 1
- Survivors [55]: 5
- Fraction cured [56]: 0.95
